Experimental data as given in ChEMBL document CHEMBL3425404, “Structure-activity relationship in a purine-scaffold compound series with selectivity for the endoplasmic reticulum Hsp90 paralog Grp94” (J Med Chem, 2015).
Calls of active or inactive are those of the source. No cut-off for these calls is given here.

Columns and labels:
[1] = target: Endoplasmin (Canis lupus familiaris, UniProt P41148); test: Binding affinity to canine full-length His-tagged GRP94 (28 to 754 residues lacking 287 to 327 residues) expressed in Escherichia coli by tryptophan fluorescence assay
Chain of Endoplasmin (P41148 22-804 limits assumed): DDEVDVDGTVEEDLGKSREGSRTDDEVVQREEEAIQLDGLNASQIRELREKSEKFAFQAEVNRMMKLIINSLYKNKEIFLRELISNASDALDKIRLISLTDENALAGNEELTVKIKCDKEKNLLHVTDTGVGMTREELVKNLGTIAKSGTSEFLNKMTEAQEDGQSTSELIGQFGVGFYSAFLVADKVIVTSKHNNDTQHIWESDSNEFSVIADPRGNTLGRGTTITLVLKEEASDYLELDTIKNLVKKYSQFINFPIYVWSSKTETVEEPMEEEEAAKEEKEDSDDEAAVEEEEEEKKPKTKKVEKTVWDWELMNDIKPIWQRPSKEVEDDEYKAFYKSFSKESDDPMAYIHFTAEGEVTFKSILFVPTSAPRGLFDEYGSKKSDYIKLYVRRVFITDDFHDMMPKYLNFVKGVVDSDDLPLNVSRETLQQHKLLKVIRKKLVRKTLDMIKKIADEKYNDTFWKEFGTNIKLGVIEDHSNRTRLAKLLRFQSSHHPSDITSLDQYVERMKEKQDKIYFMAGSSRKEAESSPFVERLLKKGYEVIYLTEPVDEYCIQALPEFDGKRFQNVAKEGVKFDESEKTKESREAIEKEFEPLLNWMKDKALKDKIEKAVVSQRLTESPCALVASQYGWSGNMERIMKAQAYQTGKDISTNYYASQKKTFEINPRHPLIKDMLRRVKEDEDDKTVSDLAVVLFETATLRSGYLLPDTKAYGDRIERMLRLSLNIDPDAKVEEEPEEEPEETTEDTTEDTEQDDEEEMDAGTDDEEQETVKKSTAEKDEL

[2] = Binding affinity to full length yeast His-tagged Hsp90 (1 to 709) overexpressed in Escherichia coli BL21 Star (DE3) by tryptophan fluorescence assay; parameters: species or system Saccharomyces cerevisiae
[3] = organism: Homo sapiens; test: Selectivity ratio of IC50 for recombinant Hsp90beta (unknown origin) to IC50 for recombinant Grp94 (unknown origin)
[4] = organism: Homo sapiens; test: Selectivity ratio of IC50 for recombinant Trap1 (unknown origin) to IC50 for recombinant Grp94 (unknown origin)
[5] = target: Endoplasmin (Homo sapiens) (UniProt P14625); test: Inhibition of Grp94 in HEK293T cells assessed as downregulation of TLR9 protein expression in post ER compartment after 24 hrs by confocal microscopic analysis; type: cell-based; conditions: HEK-293T
Chain of Endoplasmin (Homo sapiens) (P14625 whole entry): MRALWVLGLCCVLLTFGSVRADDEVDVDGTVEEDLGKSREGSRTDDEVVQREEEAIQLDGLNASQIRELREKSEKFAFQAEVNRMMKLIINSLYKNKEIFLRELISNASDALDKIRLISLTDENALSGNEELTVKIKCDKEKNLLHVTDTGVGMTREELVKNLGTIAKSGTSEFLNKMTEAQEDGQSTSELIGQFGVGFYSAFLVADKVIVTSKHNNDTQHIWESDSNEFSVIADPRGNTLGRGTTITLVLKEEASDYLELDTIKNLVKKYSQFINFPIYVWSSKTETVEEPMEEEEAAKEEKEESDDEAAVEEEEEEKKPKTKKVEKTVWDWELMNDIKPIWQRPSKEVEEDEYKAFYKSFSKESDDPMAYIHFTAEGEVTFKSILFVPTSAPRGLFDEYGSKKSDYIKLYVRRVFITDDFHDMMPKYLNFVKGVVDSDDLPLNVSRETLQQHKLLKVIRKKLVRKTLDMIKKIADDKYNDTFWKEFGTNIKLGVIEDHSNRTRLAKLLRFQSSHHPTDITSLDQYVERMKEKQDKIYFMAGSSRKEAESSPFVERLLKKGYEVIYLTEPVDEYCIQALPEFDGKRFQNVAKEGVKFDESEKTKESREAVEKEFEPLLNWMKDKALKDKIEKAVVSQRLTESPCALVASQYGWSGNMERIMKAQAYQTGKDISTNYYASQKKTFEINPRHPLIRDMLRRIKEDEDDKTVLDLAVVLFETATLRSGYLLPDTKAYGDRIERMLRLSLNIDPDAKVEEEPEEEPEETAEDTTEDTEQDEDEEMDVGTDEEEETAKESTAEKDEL
Outline: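 HEK293T cells were transfected with HA-tagged human TLR9 and split onto chamber slides 24 h later. They were then treated 24 h at varying concentrations. Cells were fixed in 4% paraformaldehyde, permeabilized with Triton X-100 and blocked in 3% BSA. They were stained with anti-HA then Cy3 secondary, with DAPI. Imaging was by confocal microscopy, and fluorescence intensity was normalized to cell number.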

[6] = target: Endoplasmin (Mus musculus) (UniProt P08113); test: Inhibition of Grp94 in mouse RAW264.7 cells assessed as inhibition of CpG-induced TNFalpha production after 18 hrs by ELISA; type: cell-based
Chain of Endoplasmin (Mus musculus) (P08113 whole entry): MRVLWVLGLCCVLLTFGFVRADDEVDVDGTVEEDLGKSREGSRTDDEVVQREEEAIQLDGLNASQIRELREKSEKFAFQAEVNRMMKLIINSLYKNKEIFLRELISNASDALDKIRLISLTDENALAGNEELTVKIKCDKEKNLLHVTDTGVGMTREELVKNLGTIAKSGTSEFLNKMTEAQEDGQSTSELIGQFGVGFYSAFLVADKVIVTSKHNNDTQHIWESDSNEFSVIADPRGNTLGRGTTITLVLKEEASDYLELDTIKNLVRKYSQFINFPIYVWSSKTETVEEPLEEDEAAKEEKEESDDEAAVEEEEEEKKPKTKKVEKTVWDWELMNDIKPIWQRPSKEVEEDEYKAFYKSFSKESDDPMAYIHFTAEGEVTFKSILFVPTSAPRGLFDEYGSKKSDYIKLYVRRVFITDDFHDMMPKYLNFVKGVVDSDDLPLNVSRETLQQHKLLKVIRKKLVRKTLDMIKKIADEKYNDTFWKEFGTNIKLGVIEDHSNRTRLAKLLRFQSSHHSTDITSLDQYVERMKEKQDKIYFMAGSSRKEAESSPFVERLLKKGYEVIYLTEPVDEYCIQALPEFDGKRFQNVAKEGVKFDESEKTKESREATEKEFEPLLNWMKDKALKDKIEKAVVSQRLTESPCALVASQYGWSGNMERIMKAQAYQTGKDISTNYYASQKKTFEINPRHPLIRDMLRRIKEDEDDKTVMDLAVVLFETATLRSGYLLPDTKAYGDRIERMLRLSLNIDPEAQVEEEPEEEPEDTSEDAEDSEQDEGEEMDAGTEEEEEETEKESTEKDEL

[7] = target: Endoplasmin (Mus musculus) (UniProt P08113); test: Inhibition of Grp94 in mouse differentiated C2C12 cells assessed as inhibition of IGF-2 secretion after 24 hrs by ELISA; type: cell-based
Outline: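 C2C12 mouse myoblasts were shifted to differentiation medium (DMEM, 2% horse serum) and treated 24 h with compounds. Medium was captured overnight at 4 °C on anti-IGF-II ELISA plates and detected with biotinylated antibody, HRP-streptavidin and TMB. A450 was read, and IGF-II was quantified against a recombinant IGF-II standard curve.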

[8] = target: Endoplasmin (Homo sapiens) (UniProt P14625); test: Inhibition of Grp94 in human SKBR3 cells overexpressing HER2 assessed as degradation of HER2 at 1 to 25 uM after 24 hrs by Western blot analysis; type: cell-based; conditions: SK-BR-3
Outline: (§1)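 SKBr3 cells were treated 24 h with DMSO vehicle or compound, then lysed in RIPA with protease inhibitors. Lysate (5−50 μg) was run on SDS−PAGE and immunoblotted for HER2 or Hsp70, with β-actin as loading control. Detection was by HRP secondary and ECL, with densitometry. Blots are representative of triplicate experiments.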

[9] = target: Heat shock protein HSP90 (Homo sapiens) (UniProt P07900+P08238); test: Inhibition of HSP90 in human SKBR3 cells assessed as induction of HSP70 activity at 1 to 25 uM after 24 hrs by Western blot analysis; type: cell-based; conditions: SK-BR-3; outline: as §1
[10] = system: RAW264.7; test: Inhibition of HSP90 in mouse RAW264.7 cells assessed as inhibition of LPS-induced TNFalpha production at 2 to 16 uM after 18 hrs by ELISA; type: cell-based
[11] = system: Mus musculus; test: Acute toxicity in nu/nu athymic mouse xenografted with human MDA-MB-468 cells at 150 mg/kg, ip; type: organism-based; parameters: dose 150 mg/kg, route intraperitoneal; conditions: in vivo
Outline: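 MDA-MB-468 cells (1 × 10^7) were implanted sc in the right flank and allowed to grow. Tumour-bearing mice (n = 4) received 75 or 150 mg/kg ip and were followed for acute toxicity. Augmentin was given in the drinking water during therapy.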

[12] = Drug uptake in tumor of nu/nu athymic mouse xenografted with human MDA-MB-468 cells at 75 mg/kg, ip measured at 2 hrs by LC-MS/MS analysis; type: ADME, organism-based; parameters: dose 75 mg/kg, route intraperitoneal; conditions: read-out: Drug uptake
Outline: (§2)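 Mice bearing subcutaneous MDA-MB-468 breast tumors (1 × 10^7 cells in right flank) got a single 75 mg/kg ip dose, n = 4 per time point. They were sacrificed at 2 and 24 h. Drug in tumor, tissues and plasma was quantified by LC−MS/MS, and tumor-to-tissue or tumor-to-plasma ratios were computed. Mean ± error.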

[13] = Plasma concentration in nu/nu athymic mouse xenografted with human MDA-MB-468 cells at 75 mg/kg, ip measured at 2 hrs by LC-MS/MS analysis; type: ADME, organism-based; parameters: dose 75 mg/kg, route intraperitoneal; outline: as §2
[14] = system: Nucleic Acid; test: Ratio of drug level in tumor to heart in nu/nu athymic mouse xenografted with human MDA-MB-468 cells at 75 mg/kg, ip measured at 24 hrs by LC-MS/MS analysis; type: ADME, organism-based; parameters: dose 75 mg/kg, route intraperitoneal; conditions: in vivo; outline: as §2
[15] = Ratio of drug level in tumor to plasma in nu/nu athymic mouse xenografted with human MDA-MB-468 cells at 75 mg/kg, ip measured at 24 hrs by LC-MS/MS analysis; type: ADME, organism-based; parameters: dose 75 mg/kg, route intraperitoneal; outline: as §2
[16] = Oral bioavailability in B6D2F1 mouse at 10 mg/kg by LC-MS/MS analysis; type: ADME, organism-based; conditions: in vivo
Outline: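 Male B6D2F1 mice (n = 2 per time point, 20 total) got a single 10 mg/kg iv or oral dose in 30% captisol, 5 mM citrate pH 4.2. Plasma levels at sacrifice times were measured by LC−MS/MS, converted to molar assuming 1 g = 1 mL, and plotted versus time. Oral F was derived.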

Row | Structure (SMILES) | Kd [1] [nM] | Kd [2] [nM] | Ratio IC50 [3] | Ratio IC50 [4] | inhibition [5] | inhibition [6] | inhibition [7] | inhibition [8] | inhibition [9] | inhibition [10] | Activity [11] | concentration at 2 h [12] [µM] | concentration at 2 h [13] [µM] | Ratio [14] | Kp at 24 h [15] | bioavailability [16] [%]
1 | COC(=O)c1c(O)cc(O)c(Cl)c1CCC(=O)NC1=CC(=O)C(OC)=CC1=O | 520 | 870 |  |  |  |  |  |  |  |  |  |  |  |  |  | 
2 | CC(C)NCCCn1c(Sc2cc(Cl)cc(Cl)c2)nc2c(N)ncnc21 |  |  | > 100 | 33 | Dose-dependent effect | Dose-dependent effect | Dose-dependent effect | Active | inactive | inactive | Non-toxic | 850 | 100 | 100 | 200 | 80
